According to ChEMBL document CHEMBL5584279, “New Lipophilic Hydroxamates as Promising Trypanocidal Agents: Design, Synthesis, SAR, and Conformational Behavior Studies” (ACS Med Chem Lett, 2024):

Tested on: Trypanosoma brucei
Assay: Trypanocidal activity against bloodstream form of Trypanosoma brucei 221 assessed as inhibition of parasite growth incubated for 48 hrs followed by resazurin addition and measured after 16 hrs by resazurin assay
Type: functional, organism-based
Procedure, shortened: (§1)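 Bloodstream-form T. brucei were cultured in vitro at pH 7.4. Growth inhibition was expressed as IC50 and IC90, the concentrations that inhibit parasite growth by 50% and 90%. Values are the mean of triplicate experiments ± SEM.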

Q: For `CC(C)C[C@@H]1NC2(CCCCCC2)C(=O)N(CC(=O)NO)C1=O`, which IC50 is on record?
A: 99 nM

Tested on: Trypanosoma brucei
Assay: Trypanocidal activity against bloodstream form of Trypanosoma brucei assessed as inhibition of parasite growth
Type: functional, organism-based
Procedure, shortened: as §1

Q: Which IC50 does the source give for `CN1CC(=O)N(CC(=O)NO)C(=O)C1(C)c1ccc(F)cc1` (stereo not drawn) here?
A: 8160 nM

Q: For `CCCCC1(c2ccccc2)NCC(=O)N(CC(=O)NO)C1=O` (stereo not drawn), which IC50 is on record?
A: 1720 nM

Q: For `CCCN1CC(=O)N(CC(=O)NO)C(=O)C1(C)c1ccccc1` (stereo not drawn), which IC50 is on record?
A: 470 nM

Q: For `CCCCN1CC(=O)N(CC(=O)NO)C(=O)C1(C)c1ccccc1` (stereo not drawn), which IC50 is on record?
A: 630 nM

Q: `CC1(c2ccc([N+](=O)[O-])cc2)NCC(=O)N(CC(=O)NO)C1=O` (stereo not drawn) was tested. Which IC50 did it give?
A: 11700 nM

Q: How did the IC50 turn out when `CN1CC(=O)N(CC(=O)NO)C(=O)C1(C)c1ccccc1` (stereo not drawn) was run?
A: 590 nM

Q: For `CC1(c2ccc(F)cc2)NCC(=O)N(CC(=O)NO)C1=O` (stereo not drawn), which IC50 is on record?
A: 19100 nM

Q: For `CCCC1(c2ccccc2)C(=O)N(CC(=O)NO)C(=O)CN1C` (stereo not drawn), which IC50 is on record?
A: 1770 nM

Q: For `CCCCC1(c2ccccc2)C(=O)N(CC(=O)NO)C(=O)CN1C` (stereo not drawn), which IC50 is on record?
A: 2650 nM

Q: With `CCCC1(c2ccccc2)NCC(=O)N(CC(=O)NO)C1=O` (stereo not drawn) as the molecule, how does the IC50 read?
A: 7250 nM

Q: For `CC1(c2ccccc2)NCC(=O)N(CC(=O)NO)C1=O` (stereo not drawn), which IC50 is on record?
A: 6970 nM

Q: For `CN1CC(=O)N(CC(=O)NO)C(=O)C1(C)c1ccc([N+](=O)[O-])cc1` (stereo not drawn), which IC50 is on record?
A: 1220 nM
